Screening results deposited in PubChem by several laboratories.
In the library only some 7.1% were active in any assay of this set; here they are far more common.
Cav32 inh: Cav3.2 calcium influx blockers – cell-based, Fluo-4 calcium fluorescence, FDSS, MLSMR library, primary screen; Voltage-dependent T-type calcium channel subunit alpha-1H (Homo sapiens), O95180; Cav3.2-expressing cells; active compounds read low; B-score at 10 µM; 100,000 compounds, 4% hits;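 active = single-dose well whose peak fluorescence ratio is a statistical outlier from its plate by either plate-standardised score or position-corrected B-score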
Target sequence (O95180 whole entry, looked up): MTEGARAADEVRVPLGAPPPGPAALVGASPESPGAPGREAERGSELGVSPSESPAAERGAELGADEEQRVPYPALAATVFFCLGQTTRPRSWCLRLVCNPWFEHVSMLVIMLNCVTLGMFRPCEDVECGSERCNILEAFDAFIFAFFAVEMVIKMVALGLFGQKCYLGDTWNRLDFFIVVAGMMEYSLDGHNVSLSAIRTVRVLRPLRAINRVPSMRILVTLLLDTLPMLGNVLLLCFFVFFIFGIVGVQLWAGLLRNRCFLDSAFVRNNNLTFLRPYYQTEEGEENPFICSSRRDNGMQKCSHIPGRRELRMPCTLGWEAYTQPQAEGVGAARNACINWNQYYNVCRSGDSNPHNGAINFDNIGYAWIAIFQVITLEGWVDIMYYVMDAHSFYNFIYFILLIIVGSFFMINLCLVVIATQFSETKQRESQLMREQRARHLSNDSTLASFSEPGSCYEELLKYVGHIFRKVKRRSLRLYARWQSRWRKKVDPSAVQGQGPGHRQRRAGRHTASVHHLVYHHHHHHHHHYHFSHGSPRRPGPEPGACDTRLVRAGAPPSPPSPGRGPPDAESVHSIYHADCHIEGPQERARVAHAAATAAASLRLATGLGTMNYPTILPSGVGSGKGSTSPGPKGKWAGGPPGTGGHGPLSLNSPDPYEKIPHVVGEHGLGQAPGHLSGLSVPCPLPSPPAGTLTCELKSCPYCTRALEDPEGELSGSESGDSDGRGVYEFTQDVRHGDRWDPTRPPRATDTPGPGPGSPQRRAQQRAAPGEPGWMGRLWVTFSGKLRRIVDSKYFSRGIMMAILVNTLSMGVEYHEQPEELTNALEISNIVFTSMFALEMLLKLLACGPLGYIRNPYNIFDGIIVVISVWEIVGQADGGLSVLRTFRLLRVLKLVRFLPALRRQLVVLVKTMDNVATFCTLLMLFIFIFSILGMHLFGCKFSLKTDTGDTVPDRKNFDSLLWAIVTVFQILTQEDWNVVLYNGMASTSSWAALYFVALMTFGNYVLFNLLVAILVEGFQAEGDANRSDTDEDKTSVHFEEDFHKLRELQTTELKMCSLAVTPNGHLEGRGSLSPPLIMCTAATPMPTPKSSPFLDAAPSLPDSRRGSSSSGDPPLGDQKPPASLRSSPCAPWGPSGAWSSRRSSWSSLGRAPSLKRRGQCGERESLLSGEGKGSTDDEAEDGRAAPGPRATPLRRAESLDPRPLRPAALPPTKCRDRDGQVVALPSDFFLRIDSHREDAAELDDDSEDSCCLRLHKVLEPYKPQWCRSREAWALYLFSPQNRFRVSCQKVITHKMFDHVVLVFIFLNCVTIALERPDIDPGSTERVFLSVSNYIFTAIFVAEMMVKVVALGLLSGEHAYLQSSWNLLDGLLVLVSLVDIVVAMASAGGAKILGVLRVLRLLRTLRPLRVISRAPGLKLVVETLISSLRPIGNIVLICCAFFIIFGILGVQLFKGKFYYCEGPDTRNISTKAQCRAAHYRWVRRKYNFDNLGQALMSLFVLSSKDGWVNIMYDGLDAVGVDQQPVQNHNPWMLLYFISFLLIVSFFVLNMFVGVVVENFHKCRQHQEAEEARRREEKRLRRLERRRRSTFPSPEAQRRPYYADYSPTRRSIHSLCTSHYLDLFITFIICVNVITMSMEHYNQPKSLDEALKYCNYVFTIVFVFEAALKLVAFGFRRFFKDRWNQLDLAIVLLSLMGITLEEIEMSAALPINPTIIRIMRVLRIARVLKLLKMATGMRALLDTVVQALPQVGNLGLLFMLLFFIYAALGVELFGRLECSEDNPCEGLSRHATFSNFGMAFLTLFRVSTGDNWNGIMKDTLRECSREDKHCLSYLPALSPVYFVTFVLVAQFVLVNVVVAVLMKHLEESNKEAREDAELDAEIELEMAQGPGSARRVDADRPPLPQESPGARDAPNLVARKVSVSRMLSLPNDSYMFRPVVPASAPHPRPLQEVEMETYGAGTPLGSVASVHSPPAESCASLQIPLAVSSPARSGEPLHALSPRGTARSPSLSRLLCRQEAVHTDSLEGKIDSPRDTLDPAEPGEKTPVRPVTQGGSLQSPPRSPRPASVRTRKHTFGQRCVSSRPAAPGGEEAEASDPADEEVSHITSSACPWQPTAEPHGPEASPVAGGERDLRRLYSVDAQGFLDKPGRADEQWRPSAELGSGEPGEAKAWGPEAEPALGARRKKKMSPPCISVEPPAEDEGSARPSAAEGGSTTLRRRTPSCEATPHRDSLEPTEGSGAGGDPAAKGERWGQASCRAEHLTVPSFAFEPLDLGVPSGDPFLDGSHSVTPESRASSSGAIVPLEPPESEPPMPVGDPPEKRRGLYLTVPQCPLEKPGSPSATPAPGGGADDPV
HUVEC inhibit: inhibitors of HUVEC proliferation, primary screen, cell-based, 384-well | CellTiter-Glo luminescence, 72 h; active compounds read low | viability, % at 10 µM (by protocol) | 86,000 compounds, 1.1% hits | AID 648, 2007;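 active = viability at or below 30%; inactive = viability above 30%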
H69AR inhibit: proliferation blockers of H69AR lung cancer cells, primary screen, cell-based, human, 86K library; 85,000 compounds, 6% hits; AID 598, 2007; H69AR lung tumor viability, ATP luminescence, 72 h; active compounds read low; viability, % at 10 µM;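 active = viability at or below 40%; inactive = viability above 40%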;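 also: multidrug resistant small cell line overexpressing MRP-1 efflux transporter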
PTEN del growth: growth suppression of PTEN-null HCT116, primary screen, cell-based, CellTiter-Glo; AID 827, 2007; HCT116 PTEN-null viability, 60 h; active compounds read low; viability, % at 10 µM; 140,000 compounds, 1.2% hits;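 active = viability at or below a set limit, 4 SD under the median of all tested compounds, cut at about 3.7% in these data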;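 also: PTEN knockout HCT116 line with beta catenin targeted HCT116 as companion control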
bCat KO growth: primary screen for growth suppressors in beta-catenin knockout HCT116 cells (colon tumor, human). viability, % at 10 µM. AID 818, 2007. 140,000 compounds, 1.5% hits. HCT116 beta-catenin knockout viability, CellTiter-Glo, 60 h; active compounds read low;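 active = viability at or under a set limit, the compound median less 4 SD, cut at about 6% in these data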
Fibroblast inh: antiproliferative effect on LL 47 fibroblasts – human, LL 47 cells, CellTiter-Glo luminescence, primary screen; AID 719, 2007; viability, % at 10 µM; 85,000 compounds, 1.1% hits; LL 47 human lung fibroblast viability, ATP luminescence; active compounds read low;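 active = viability at or below 50% in the single dose screen; inactive = viability above 50%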;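 also: compound exposure lasted 72 h before the ATP readout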
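Times – overnight cell rest, 72 h compound treatment at 37 °C · Test system – human lung fibroblast line LL 47, low passage · Amount – 1,150 cells in each well · Controls – cell-only wells, no compound · Doses – 0.1% DMSO in all compound wells · Measured by – CellTiter-Glo luminescence · Buffer or medium – IMEM plus 15% FBS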
Large screens that a line does not name were inactive.

O=C(CN1CC(c2ccccc2)CC1=O)N/N=C/c1cc(Br)ccc1O (stereo not drawn)	none (no result: Cav32 inh, HUVEC inhibit, H69AR inhibit, Fibroblast inh)
Cc1ccc(Nc2nnc(SC(C)C(=O)Nc3c(C)n(C)n(-c4ccccc4)c3=O)s2)cc1 (stereo not drawn)	none (no result: Cav32 inh, HUVEC inhibit, H69AR inhibit, Fibroblast inh)
Cc1ccc2c3c1C1(C(=O)N3C(C)(C)CC2C)C(C#N)=C(N)Oc2cc(O)ccc21 (stereo not drawn)	Cav32 inh -8.95
COc1ccc2c(=O)c3c(=O)n(Cc4ccco4)c(-c4ccccc4)nc3oc2c1	none
N#CC1=C(N)Oc2cc3ccccc3cc2C1c1cccnc1 (stereo not drawn)	H69AR inhibit 20
Cc1cccn2c(=O)c3cc(C(=O)N4CCN(C(=O)c5ccco5)CC4)n(C)c3nc12	none (no result: Cav32 inh)
O=C(Nc1ccccc1C(=O)NC(Cc1ccccc1)C(=O)NC1CCCCCC1)c1ccccc1 (stereo not drawn)	Cav32 inh -5.3 (no result: HUVEC inhibit, H69AR inhibit, Fibroblast inh)
O=C(c1cccnc1)c1cccnc1	none (no result: Cav32 inh, HUVEC inhibit, H69AR inhibit, Fibroblast inh)
Cc1nn(CCC(=O)NNC(=S)NCC(C)C)c(C)c1Br	none (no result: HUVEC inhibit, H69AR inhibit, Fibroblast inh)
O=C(Nc1ccccc1-c1ccccc1)c1ccc(NC(=O)c2ccco2)cc1	Cav32 inh -5.5
O=C(Cn1ncc2c1-c1ccccc1OC2)Nc1cccc(Cl)c1	Cav32 inh -5
CC(=O)n1cc(/C=N/NC(=O)c2sc(C)nc2C)c2ccccc21	H69AR inhibit 22.0
O=C(COC(=O)/C=C/c1ccc(OC(F)F)cc1)NCc1cccs1	none (no result: Cav32 inh, HUVEC inhibit, H69AR inhibit, Fibroblast inh)
COc1ccc(S(=O)(=O)N2CCC(n3cnc4cc(C(F)(F)F)ccc43)CC2)cc1	Cav32 inh -6.2
CC1CC=C2C(C#N)=C(N)C(C#N)(C#N)C(c3cccs3)C2C1 (stereo not drawn)	H69AR inhibit 32 (no result: Cav32 inh)
CCOc1cccc(-c2nnc3n2N=C(c2cc(OC)ccc2OC)CS3)c1	H69AR inhibit 21
COc1ccc(Nc2nnc(-c3ccc(N4CCOCC4)c([N+](=O)[O-])c3)c3ccccc23)cc1	none (no result: HUVEC inhibit, H69AR inhibit, Fibroblast inh)
CN(C)C(=O)c1ccc2c(c1[N+](=O)[O-])C(=O)c1ccccc1C2=O	PTEN del growth 1.7, bCat KO growth 2.0 (no result: Cav32 inh, HUVEC inhibit, H69AR inhibit, Fibroblast inh)
Cc1nnc(NC(=O)C2c3ccccc3Oc3ccccc32)s1	none
O=C(NC1=C(Nc2ccc(Cl)cc2)C(=O)c2ccccc2C1=O)c1ccccc1	none (no result: Cav32 inh, HUVEC inhibit, H69AR inhibit, Fibroblast inh)
Cc1cccc(Cn2c(Cc3ccccc3)nc3ccccc32)c1	none (no result: Cav32 inh, HUVEC inhibit, H69AR inhibit, Fibroblast inh)
CC12CC(NC(=O)N1c1cccc(C(=O)NCc3ccc4c(c3)OCO4)c1)c1cc(Cl)ccc1O2 (stereo not drawn)	Cav32 inh -3.69
O=C(c1ccc2c(=O)n(Cc3ccco3)c(=S)[nH]c2c1)N1CCN(Cc2ccccc2)CC1	Cav32 inh -6.6
CCOC(=O)C1CCCN(CC(=O)NC2=Nc3ccccc3N=C(C)C2c2ccccc2)C1 (stereo not drawn)	Cav32 inh -6.2
CC1=CC(C)(C)N2C(=O)C3(C(C#N)=C(N)OC4=C3C(=O)CC(C)(C)C4)c3cccc1c32 (stereo not drawn)	none
O=C1CCCc2c1[nH]c1ccccc21	none
CSc1cccc(-n2cc(-c3ccc4c(c3)OCO4)[nH]c2=O)c1	H69AR inhibit 25
Cc1nc(NC2=NCN(CCCN3CCOCC3)CN2)nc2c(C)cccc12	H69AR inhibit 2.3, Fibroblast inh 28.5 (no result: Cav32 inh)
O=C(Nc1ccc(CN2CCOCC2)cc1)c1ccc(-c2ccc(Br)cc2)o1	H69AR inhibit 19.0
Fc1ccc(Sc2nc(-c3ccccc3)nnc2C(F)(F)F)cc1	PTEN del growth 2.1, bCat KO growth 4.1 (no result: Cav32 inh, HUVEC inhibit, H69AR inhibit, Fibroblast inh)
Cc1nnc2sc(-c3ccc(NC(=O)c4ccc(-c5ccc(Br)cc5)o4)cc3)nn12	H69AR inhibit 20.8 (no result: Cav32 inh, PTEN del growth, bCat KO growth)
CC(=O)Nc1ccccc1OC(C)C(=O)NC(C)c1ccc(F)cc1 (stereo not drawn)	none (no result: Cav32 inh, HUVEC inhibit, H69AR inhibit, Fibroblast inh)
CC(C(=O)NC(=O)NCc1ccccc1)N1C(=O)c2ccccc2C1=O (stereo not drawn)	PTEN del growth 0.9, bCat KO growth 0.9
Cc1nn(-c2ccccc2)c2c1C1(C(=O)N3c4c(cccc41)C(C)CC3(C)C)C(C#N)=C(N)O2 (stereo not drawn)	H69AR inhibit 38.7
COc1ccc2c(=O)c3c(=O)n(Cc4ccco4)c(-c4cc(OC)c(OC)c(OC)c4)nc3oc2c1	H69AR inhibit 13
CCN(CC)S(=O)(=O)c1ccc(N/N=C/c2cc(OC)ccc2O)nc1	bCat KO growth 2.7 (no result: Cav32 inh, HUVEC inhibit, H69AR inhibit, Fibroblast inh)
Cc1ccc(NC(=O)CN(C)S(=O)(=O)c2ccc(Br)s2)cc1F	none (no result: Cav32 inh, HUVEC inhibit, H69AR inhibit, Fibroblast inh)
O=C(/C=C/c1ccc(Cl)cc1)c1cccnc1	H69AR inhibit 38, PTEN del growth 0.7, bCat KO growth 0.5, Fibroblast inh 25 (no result: Cav32 inh)
O=C(/C=C/c1ccccc1)NNC(=O)c1cccnc1	none (no result: Cav32 inh, HUVEC inhibit, H69AR inhibit, Fibroblast inh)
O=C(Cn1ncc2c1-c1ccccc1OC2)Nc1ccc(Cl)cn1	none
Cc1cc2nc(NC3=NCN(Cc4ccc5c(c4)OCO5)CN3)nc(C)c2cc1C	H69AR inhibit 22.6, Fibroblast inh 48.7 (no result: Cav32 inh, PTEN del growth, bCat KO growth)
Cc1cc(-c2cc(C(=O)Nc3ccccc3)on2)nc(NC2CCCC2)n1	none (no result: HUVEC inhibit, H69AR inhibit, PTEN del growth, bCat KO growth, Fibroblast inh)
Cc1cc(=O)oc2cc(NC(=O)C3COc4ccccc4O3)ccc12 (stereo not drawn)	H69AR inhibit 39
Cc1ccccc1Cn1c(Cc2ccccc2)nc2ccccc21	Cav32 inh -5.5 (no result: HUVEC inhibit, H69AR inhibit, Fibroblast inh)
COc1cc(Cl)c(C)cc1NC(=O)CSc1cc(Cl)ccc1Cl	none (no result: Cav32 inh, HUVEC inhibit, H69AR inhibit, Fibroblast inh)
Cc1cnn(-c2cc(N/N=C/c3ccccc3F)ncn2)c1	PTEN del growth 2.6 (no result: Cav32 inh, HUVEC inhibit, H69AR inhibit, Fibroblast inh)
Cc1nn(Cc2ccc(F)cc2)c(Cl)c1/C=N/NC(=O)c1cccnc1	none (no result: Cav32 inh, HUVEC inhibit, H69AR inhibit, Fibroblast inh)
COc1cccc(-c2nnc3n2N=C(C(C)(C)C)CS3)c1	bCat KO growth 5.5
COc1ccccc1NC(=O)N1CCN(c2ccc(F)cc2)CC1	none
O=C(OCC(=O)N1CCN(c2ccccc2)CC1)C1=COCCO1	H69AR inhibit 34.0
COCCn1c(=O)[nH]c2cc(C(=O)N3CCN(c4ccccc4OC)CC3)ccc2c1=O	none
Cc1ccc(-c2cc(-c3ccccc3O)nc(N/N=C/c3cccnc3)n2)cc1	PTEN del growth 2.9, bCat KO growth 4.0 (no result: HUVEC inhibit, H69AR inhibit, Fibroblast inh)
COC(=O)c1ccccc1NC(=O)c1ccc(-c2cccc(Cl)c2)o1	H69AR inhibit 12.3
Cc1nnc(SCC(=O)N2c3ccccc3C(C)(c3ccccc3)CC2(C)C)s1 (stereo not drawn)	none (no result: Cav32 inh, HUVEC inhibit, H69AR inhibit, Fibroblast inh)
Cc1ccc(OP(=O)(Nc2c(C)n(C)n(-c3ccccc3)c2=O)Oc2ccc(C)cc2)cc1	none (no result: Cav32 inh, HUVEC inhibit, H69AR inhibit, Fibroblast inh)
O=C(Nc1ccccc1C(=O)O)c1cccc(NC(=O)c2ccc(Br)o2)c1	none
O=C(Cn1c(=O)n(-c2ccc(F)cc2)c(=O)c2sccc21)c1ccccc1	none (no result: Cav32 inh, HUVEC inhibit, H69AR inhibit, Fibroblast inh)
